Several values for one entry are separate records, joined by “and”; a condition that tells them apart may be missing. Identical values can stand only once.
Test system: U2OS
Experiment: Multiplex assay against U2OS
Format: toxicity, cell-based
Details: human
Outline: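 At seeding, live cells were stained with Hoechst33342, BioTracker Green Microtubule Cytoskeleton Dye, MitoTracker Red and Annexin V Alexa Fluor 680. After compound addition they were imaged on a CQ1 microscope at 37°C and 5% CO2, and CellPathfinder machine-learning gating sorted them into Hoechst high-intensity objects or normal cells, with normal cells further split into healthy, pyknosed or fragmented nuclei and pyknosed cells into mitotic or apoptotic. Tubulin, mitochondrial-mass and membrane-permeability phenotypes are given as per cents of cells with healthy nuclei.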

[1] = 12 h, 1 µM, compound concentration 1 uM, replicate 1
[2] = 12 h, 1 µM, compound concentration 1 uM, replicate 2
[3] = 12 h, 10 µM, compound concentration 10 uM, replicate 1
[4] = 12 h, 10 µM, compound concentration 10 uM, replicate 2
[5] = 24 h, 1 µM, compound concentration 1 uM, replicate 1
[6] = 24 h, 1 µM, compound concentration 1 uM, replicate 2
[7] = 24 h, 10 µM, compound concentration 10 uM, replicate 1
[8] = 24 h, 10 µM, compound concentration 10 uM, replicate 2
[9] = 48 h, 1 µM, compound concentration 1 uM, replicate 1
[10] = 48 h, 1 µM, compound concentration 1 uM, replicate 2
[11] = 48 h, 10 µM, compound concentration 10 uM, replicate 1
[12] = 48 h, 10 µM, compound concentration 10 uM, replicate 2

With `CS(=O)(=O)N1CCCC(NC(=O)[C@H](CCC2CCCCC2)NC(=O)c2ccc(CNC(=O)c3cnc4ccccn34)cc2)C1` (some centres undefined) [SR-302] the “Population Apoptotic (%)” value [1] was 41% [middle of 4 runs], the “Population Fragmented Nuclei (%)” value [1] was 2% and 6% and 10% and 5% and the “Population Healthy Nuclei (%)” value [1] was 92% and 78% and 82%. The “Population Membrane Permeable-Phenotype (%)” value [1] was 12% and 6% and 4%, the “Population Mitotic Cells (%)” value [1] was 80% and 39% and 58% and the “Population Normal (%)” value [1] was 95% and 97% and 96% and 92%. The “Population Pyknosed Nuclei (%)” value [1] was 5% and 10% and 11%, the “Population Tubulin-Different-Phenotype (%)” value [1] was 18% and 32% and 29% and the “Total Cell Count” value [1] was 258 [middle of 4 runs]. For the same molecule, the “Population Fragmented Nuclei (%)” value [2] was 8% and 12%, the “Population Healthy Nuclei (%)” value [2] was 90% and 83% and 81% and 76% and the “Population Hoechst High Intensity Objects (%)” value [2] was 10% and 6% and 16%. The “Population Membrane Permeable-Phenotype (%)” value [2] was 7% [middle of 4 runs], the “Population Mitotic Cells (%)” value [2] was 100% and 60% and 66% and the “Population Normal (%)” value [2] was 89% and 93% and 83%. The “Population Pyknosed Nuclei (%)” value [2] was 8% [middle of 4 runs], the “Population Tubulin-Different-Phenotype (%)” value [2] was 15% and 17% and 14% and the “Total Cell Count” value [2] was 84 [middle of 4 runs]. For the same molecule, the “Population Apoptotic (%)” value [3] was 56% [middle of 4 runs], the “Population Fragmented Nuclei (%)” value [3] was 11% and 10% and 2% and the “Population Healthy Nuclei (%)” value [3] was 70% and 74% and 75% and 94%. The “Population Hoechst High Intensity Objects (%)” value [3] was 11% and 5%, the “Population Membrane Permeable-Phenotype (%)” value [3] was 13% and 12% and the “Population Mitotic Cells (%)” value [3] was 65% [middle of 4 runs]. For the same molecule, the “Population Normal (%)” value [3] was 88% and 94%, the “Total Cell Count” value [3] was 185 [middle of 4 runs] and the “Population Fragmented Nuclei (%)” value [4] was 12% and 9% and 6%. For the same molecule, the “Population Healthy Nuclei (%)” value [4] was 80% and 83% and 86%, the “Population Hoechst High Intensity Objects (%)” value [4] was 7% and 6% and 3% and the “Population Membrane Permeable-Phenotype (%)” value [4] was 20% [middle of 4 runs]. For the same molecule, the “Population Normal (%)” value [4] was 92% and 93% and 96%, the “Population Pyknosed Nuclei (%)” value [4] was 7% and 9% and 4% and the “Total Cell Count” value [4] was 92 [middle of 4 runs]. For the same molecule, the “Population Apoptotic (%)” value [5] was 18% and 31% and 46%, the “Population Fragmented Nuclei (%)” value [5] was 3% and 6% and 5% and 8% and the “Population Healthy Nuclei (%)” value [5] was 90% and 85% and 87% and 81%. The “Population Hoechst High Intensity Objects (%)” value [5] was 1% and 2% and 3%, the “Population Membrane Permeable-Phenotype (%)” value [5] was 7% and 6% and 2% and 1% and the “Population Mitotic Cells (%)” value [5] was 81% and 68% and 53%. For the same molecule, the “Population Normal (%)” value [5] was 98% and 97% and 96%, the “Population Pyknosed Nuclei (%)” value [5] was 6% and 7% and 10% and the “Total Cell Count” value [5] was 310 [middle of 4 runs]. The “Population Fragmented Nuclei (%)” value [6] was 7%, the “Population Healthy Nuclei (%)” value [6] was 91% and 84% and 88% and 93% and the “Population Membrane Permeable-Phenotype (%)” value [6] was 9% and 8% and 5%. The “Population Mitotic Cells (%)” value [6] was 66% and 50% and 85%, the “Population Normal (%)” value [6] was 89% and 85% and 95% and the “Population Pyknosed Nuclei (%)” value [6] was 1% and 8% and 2%. For the same molecule, the “Population Tubulin-Different-Phenotype (%)” value [6] was 24% [middle of 4 runs], the “Total Cell Count” value [6] was 97 [middle of 4 runs] and the “Population Apoptotic (%)” value [7] was 62% [middle of 4 runs]. The “Population Fragmented Nuclei (%)” value [7] was 10% and 11% and 5%, the “Population Healthy Nuclei (%)” value [7] was 72% and 71% and 90% and the “Population Hoechst High Intensity Objects (%)” value [7] was 8% and 6% and 1%. The “Population Membrane Permeable-Phenotype (%)” value [7] was 11% and 13%, the “Population Mitotic Cells (%)” value [7] was 51% [middle of 4 runs] and the “Population Normal (%)” value [7] was 91% and 93% and 98%. The “Total Cell Count” value [7] was 265 [middle of 4 runs], the “Population Apoptotic (%)” value [8] was 54% [middle of 4 runs] and the “Population Fragmented Nuclei (%)” value [8] was 7% and 1% and 9%. The “Population Healthy Nuclei (%)” value [8] was 77% and 82% and 89%, the “Population Hoechst High Intensity Objects (%)” value [8] was 11% and 4% and 5% and the “Population Membrane Permeable-Phenotype (%)” value [8] was 20% and 16% and 12%. The “Population Mitotic Cells (%)” value [8] was 60% [middle of 4 runs], the “Population Normal (%)” value [8] was 88% and 95% and 94% and the “Population Pyknosed Nuclei (%)” value [8] was 15% and 13%. The “Total Cell Count” value [8] was 91 [middle of 4 runs], the “Population Apoptotic (%)” value [9] was 40% and 44% and 37% and the “Population Fragmented Nuclei (%)” value [9] was 4% and 1% and 2%. For the same molecule, the “Population Healthy Nuclei (%)” value [9] was 92% and 90%, the “Population Hoechst High Intensity Objects (%)” value [9] was 1% and 0% and the “Population Membrane Permeable-Phenotype (%)” value [9] was 2%. The “Population Mitochondria Different-Phenotype (%)” value [9] was 15% and 9% and 7%, the “Population Mitotic Cells (%)” value [9] was 60% and 56% and 62% and the “Population Normal (%)” value [9] was 98% and 99%. For the same molecule, the “Population Pyknosed Nuclei (%)” value [9] was 6% and 5%, the “Population Tubulin-Different-Phenotype (%)” value [9] was 40% and 18% and 46% and the “Total Cell Count” value [9] was 466 and 472. For the same molecule, the “Population Fragmented Nuclei (%)” value [10] was 6% and 3%, the “Population Healthy Nuclei (%)” value [10] was 84% and 88% and 91% and the “Population Hoechst High Intensity Objects (%)” value [10] was 9% and 2%. For the same molecule, the “Population Membrane Permeable-Phenotype (%)” value [10] was 7% and 4% and 1%, the “Population Mitochondria Different-Phenotype (%)” value [10] was 11% and 5% and the “Population Mitotic Cells (%)” value [10] was 44% and 91% and 66%. For the same molecule, the “Population Normal (%)” value [10] was 90% and 97%, the “Population Pyknosed Nuclei (%)” value [10] was 9% and 8% and the “Population Tubulin-Different-Phenotype (%)” value [10] was 30% and 26% and 12%. For the same molecule, the “Total Cell Count” value [10] was 93 and 189 and 109, the “Population Apoptotic (%)” value [11] was 70% and 57% and the “Population Fragmented Nuclei (%)” value [11] was 10%. For the same molecule, the “Population Healthy Nuclei (%)” value [11] was 74% and 73% and 72%, the “Population Hoechst High Intensity Objects (%)” value [11] was 8% and the “Population Membrane Permeable-Phenotype (%)” value [11] was 7% and 4%. The “Population Mitochondria Different-Phenotype (%)” value [11] was 39% and 36% and 30%, the “Population Mitotic Cells (%)” value [11] was 29% and 42% and the “Population Normal (%)” value [11] was 91%. For the same molecule, the “Population Pyknosed Nuclei (%)” value [11] was 16% and 17%, the “Population Tubulin-Different-Phenotype (%)” value [11] was 40% and 38% and 30% and the “Total Cell Count” value [11] was 243 and 658 and 261. The “Population Apoptotic (%)” value [12] was 76% and 46% and 90%, the “Population Fragmented Nuclei (%)” value [12] was 9% and 6% and 8% and the “Population Healthy Nuclei (%)” value [12] was 75% and 79% and 80%. For the same molecule, the “Population Hoechst High Intensity Objects (%)” value [12] was 7% and 5% and 1%, the “Population Membrane Permeable-Phenotype (%)” value [12] was 20% and 16% and the “Population Mitochondria Different-Phenotype (%)” value [12] was 59% and 41% and 44%. The “Population Normal (%)” value [12] was 92% and 94% and 98%, the “Population Pyknosed Nuclei (%)” value [12] was 15% and 13% and 10% and the “Population Tubulin-Different-Phenotype (%)” value [12] was 48% and 33% and 39%. For the same molecule, the “Total Cell Count” value [12] was 146 and 92 and 114.

From ChEMBL document CHEMBL4689842, “EUbOPEN Chemogenomics Library wave 1” (2021)
